Results taken from ChEMBL document CHEMBL4219134, “Xanthone derivatives as phosphoglycerate mutase 1 inhibitors: Design, synthesis, and biological evaluation” (Bioorg Med Chem, 2018).

Tests used:
[1] = target: T1, Phosphoglycerate mutase 1 (Homo sapiens, UniProt P18669); assay: Inhibition of recombinant PGAM1 (unknown origin) using 3-PG as substrate preincubated for 2 mins followed by substrate addition
How it was run: (§1)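 Recombinant PGAM1 plus compound (DMSO) in 50 mM Tris pH 8.0, preincubated 2 min at room temperature. Started with 3PG (200 mM stock); NADH oxidation read as OD340 decrease. IC50 from triplicates, mean ± sd.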
Target sequence in this assay (P18669 whole entry): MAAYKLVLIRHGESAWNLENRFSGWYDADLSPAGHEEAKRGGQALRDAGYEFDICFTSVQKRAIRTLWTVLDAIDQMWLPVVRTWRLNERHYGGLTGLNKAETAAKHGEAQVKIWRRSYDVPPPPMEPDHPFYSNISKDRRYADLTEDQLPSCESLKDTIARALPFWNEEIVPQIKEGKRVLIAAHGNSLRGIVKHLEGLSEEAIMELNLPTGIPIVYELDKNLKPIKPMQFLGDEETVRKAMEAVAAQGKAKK

Homo sapiens [2] = species: Homo sapiens; assay: Inhibition of enolase (unknown origin) at 5 uM using 2-PG relative to control
How it was run: (§2)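 PGAM1 omitted to test the downstream coupling enzymes. Compound (0.5 mM stock) preincubated 2 min at room temperature in 50 mM Tris pH 8.0. OD340 decrease read; inhibition ratio at 5 µM.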

Homo sapiens [3] = species: Homo sapiens; assay: Inhibition of pyruvate kinase (unknown origin) at 5 uM using 2-PG relative to control; how it was run: as §2
[4] = target: L-lactate dehydrogenase (Homo sapiens) (UniProt V9HWB9); assay: Inhibition of LDH (unknown origin) at 5 uM using 2-PG relative to control; how it was run: as §2
NCI-H1299 [5] = assay: Antiproliferative activity against human H1299 cells after 72 hrs by MTT assay; format: functional, cell-based; conditions: NCI-H1299, 72 h
How it was run: (§3)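 MTT assay: 2 × 10^3 cells per well, cultured 24 h at 37 °C. Compound then added for 72 h at 37 °C, followed by 0.5 mg mL-1 MTT for 4 h. Formazan dissolved in DMSO and absorbance read at 570 nm. IC50 from triplicate experiments, mean ± sd.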

MCF7 = assay: Antiproliferative activity against human MCF7 cells after 72 hrs by MTT assay; format: functional, cell-based; conditions: MCF7, 72 h; how it was run: as §3
PANC-1 [6] = assay: Antiproliferative activity against human PANC1 cells after 72 hrs by MTT assay; format: functional, cell-based; conditions: PANC-1, 72 h; how it was run: as §3
PANC-1 [7] = assay: Antiproliferative activity against human PANC1 cells at 200 uM after 72 hrs by MTT assay relative to control; format: functional; conditions: PANC-1, 72 h
How it was run: (§4)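 MTT format: 2 × 10^3 cells per well, seeded 24 h, then compound for 72 h at 37 °C. 0.5 mg mL-1 MTT for 4 h, DMSO solubilization, A570. Inhibition ratio recorded at the top tested concentration: 40 µM for H1299, 200 µM for PANC-1.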

[8] = target: T1, Phosphoglycerate mutase 1; assay: Inhibition of recombinant PGAM1 (unknown origin) at 20 uM using 3-PG as substrate preincubated for 2 mins followed by substrate addition relative to control
How it was run: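 Same coupled PGAM1 assay: recombinant enzyme preincubated 2 min at room temperature with compound in 50 mM Tris pH 8.0. Enolase/PK/LDH mix with ADP, MgCl2, KCl and NADH added, then 3PG (200 mM stock) to start. OD340 decrease measured; inhibition ratio recorded at 20 µM.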
Target sequence in this assay (P18669 2-254 limits assumed): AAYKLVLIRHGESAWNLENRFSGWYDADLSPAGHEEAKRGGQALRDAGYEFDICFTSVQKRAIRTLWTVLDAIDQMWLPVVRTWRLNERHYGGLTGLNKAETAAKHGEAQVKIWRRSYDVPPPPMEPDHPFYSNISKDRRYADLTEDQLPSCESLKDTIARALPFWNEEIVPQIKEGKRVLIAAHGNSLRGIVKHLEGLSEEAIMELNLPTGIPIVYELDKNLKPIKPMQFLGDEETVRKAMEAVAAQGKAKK

[9] = target: T1, Phosphoglycerate mutase 1; assay: Inhibition of PGAM1 (unknown origin); how it was run: as §1
Target sequence in this assay (P18669 whole entry): as the sequence (P18669 whole entry) above

[10] = target: T1, Phosphoglycerate mutase 1; assay: Binding affinity to PGAM1 (unknown origin) assessed as change in melting temperature by SYPRO Orange-dye based fluorescence thermal shift assay
How it was run: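 PGAM1 protein at 200 µg/ml with compound at 12.5 to 50 µM in 20 mM Tris-HCl, 100 mM NaCl, pH 7.4. Melting monitored by SYPRO orange fluorescence at 610 nm; Tm shift recorded.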
Target sequence in this assay (P18669 2-254 limits assumed): as the sequence (P18669 2-254 limits assumed) above

NCI-H1299 [11] = assay: Antiproliferative activity against human H1299 cells at 40 uM after 72 hrs by MTT assay relative to control; format: functional; conditions: NCI-H1299, 72 h; how it was run: as §4
[12] = target: T1, Phosphoglycerate mutase 1; assay: Inhibition of PGAM1 in human MDA-MB-231 cells using 3-PGA as substrate after 2 hrs in by UV-vis spectrophotometric method; format: cell-based
Target sequence in this assay (P18669 whole entry): as the sequence (P18669 whole entry) above

NCI-H1299 [13] = assay: Potency index, ratio of PGMI-004A IC50 to test compound IC50 for antiproliferative activity against human H1299 cells; format: functional

Structure (SMILES)	IC50 [1] [µM]	inhibition (Homo sapiens [2]) [%]	inhibition (Homo sapiens [3]) [%]	inhibition [4] [%]	IC50 (NCI-H1299 [5]) [µM]	IC50 (MCF7) [µM]	IC50 (PANC-1 [6]) [µM]	inhibition [8] [%]	further results
O=c1c2c(O)cccc2oc2cc(NS(=O)(=O)c3ccccc3)c(O)c(O)c12	2.8	6	6	6	59	113	> 200		inhibition at 200 µM (PANC-1 [7]): < 50%
COc1c(NS(=O)(=O)c2ccc(F)cc2)cc2oc3cccc(OC)c3c(=O)c2c1O	> 20							< 10	
O=C1c2ccccc2C(=O)c2c1cc(S(=O)(=O)O)c(O)c2O [ALIZARIN RED]									IC50 [9]: 2.3 µM
COc1c(NS(=O)(=O)c2ccc(I)cc2)cc2oc3cccc(OC)c3c(=O)c2c1O	> 20							< 10	
COc1c(NS(=O)(=O)c2ccc(C(C)(C)C)cc2)cc2oc3cccc(OC)c3c(=O)c2c1O	> 20							< 10	
COc1c(NS(=O)(=O)c2ccc(C3CCCCC3)cc2)cc2oc3cccc(OC)c3c(=O)c2c1O	> 20							< 10	
O=c1c2c(O)cccc2oc2cc(NS(=O)(=O)c3ccc(C4CCCCC4)cc3)c(O)c(O)c12	0.5	9	9	9	10.7	26.6	35.3		Activity [10]: Dose-dependent effect
N#Cc1cccc(S(=O)(=O)Nc2cc3oc4cccc(O)c4c(=O)c3c(O)c2O)c1	2.1	13	13	13	53	18.4	> 200		
O=c1c2c(O)cccc2oc2cc(NS(=O)(=O)c3cccc4ccccc34)c(O)c(O)c12	1.7	7	7	7	23.2	27.3	101		
COc1c(NS(=O)(=O)c2cccc(C#N)c2)cc2oc3cccc(OC)c3c(=O)c2c1O	> 20							< 10	
COc1c(NS(=O)(=O)c2cc(C(F)(F)F)ccc2C(F)(F)F)cc2oc3cccc(OC)c3c(=O)c2c1O	> 20							< 10	
COc1c(NS(=O)(=O)Cc2ccccc2)cc2oc3cccc(OC)c3c(=O)c2c1O	> 20							< 10	
Cc1ccc(S(=O)(=O)Nc2cc3oc4cccc(O)c4c(=O)c3c(O)c2O)cc1	7.2	2	2	2	13.2	44.9	20.7		
O=c1c2c(O)cccc2oc2cc(NS(=O)(=O)c3ccc(F)cc3)c(O)c(O)c12	5.5	1	1	1	21.9	20.8	> 200		
O=c1c2c(O)cccc2oc2cc(NS(=O)(=O)c3ccc(N4CCCCC4)cc3)c(O)c(O)c12	1	5	5	5	8.1	47.6	> 200		
COc1c(NS(=O)(=O)c2ccc(C(F)(F)F)cc2)cc2oc3cccc(OC)c3c(=O)c2c1O	> 20							< 10	
COc1c(NS(=O)(=O)c2ccc(C#N)cc2)cc2oc3cccc(OC)c3c(=O)c2c1O	> 20							< 10	
COc1c(NS(=O)(=O)c2cccc(OC(F)(F)F)c2)cc2oc3cccc(OC)c3c(=O)c2c1O	> 20							< 10	
O=c1c2c(O)cccc2oc2cc(NS(=O)(=O)c3ccc(Br)cc3)c(O)c(O)c12	2.9	6	6	6	> 40	6.8	> 200		inhibition at 40 µM (NCI-H1299 [11]): < 50%
COc1c(NS(=O)(=O)c2ccc(Cl)cc2)cc2oc3cccc(OC)c3c(=O)c2c1O	> 20							< 10	

Structure (SMILES)	IC50 [1] [µM]	inhibition (Homo sapiens [2]) [%]	inhibition (Homo sapiens [3]) [%]	inhibition [4] [%]	IC50 (NCI-H1299 [5]) [µM]	IC50 (MCF7) [µM]	IC50 (PANC-1 [6]) [µM]	inhibition [8] [%]	further results
O=c1c2c(O)cccc2oc2cc(NS(=O)(=O)c3ccc(C(F)(F)F)cc3)c(O)c(O)c12	3.5	-1	-1	-1	10.3	30.2	58.5		
CC(C)(C)c1ccc(S(=O)(=O)Nc2cc3oc4cccc(O)c4c(=O)c3c(O)c2O)cc1	2.6	1	1	1	10.7	13.4	> 200		
O=c1c2c(O)cccc2oc2cc(NS(=O)(=O)c3cccc(OC(F)(F)F)c3)c(O)c(O)c12	5.8	12	12	12	13.9	20.5	116		
O=c1c2c(O)cccc2oc2cc(NS(=O)(=O)c3ccc4ccccc4c3)c(O)c(O)c12	1.6	9	9	9	22.6	43.3	> 200		
COc1c(NS(=O)(=O)c2ccc(N3CCCC3)cc2)cc2oc3cccc(OC)c3c(=O)c2c1O	> 20							< 10	
O=c1c2c(O)cccc2oc2cc(NS(=O)(=O)c3ccc(-c4ccccc4)cc3)c(O)c(O)c12	1.2	8	8	8	12.9	44.9	> 200		
COc1c(NS(=O)(=O)c2ccc(Br)cc2)cc2oc3cccc(OC)c3c(=O)c2c1O	> 20							< 10	
COc1c(NS(=O)(=O)c2ccc(-c3ccccc3)cc2)cc2oc3cccc(OC)c3c(=O)c2c1O	> 20							< 10	
C#CCCCC(=O)OC(C)(C)[C@H]1CC[C@]2(CO2)[C@@H](OC(=O)N[C@@H](Cc2c[nH]c3ccccc23)C(=O)OCc2ccccc2)C1									IC50 [12]: 33 µM
COc1c(NS(=O)(=O)c2ccc(N3CCCCC3)cc2)cc2oc3cccc(OC)c3c(=O)c2c1O	> 20							< 10	
O=c1c2c(O)cccc2oc2cc(NS(=O)(=O)c3ccc(I)cc3)c(O)c(O)c12	1.9	11	11	11	24.3	13.5	34.5		
COc1c(NS(=O)(=O)c2cccc3ccccc23)cc2oc3cccc(OC)c3c(=O)c2c1O	> 20							< 10	
COc1c(NS(=O)(=O)c2ccccc2)cc2oc3cccc(OC)c3c(=O)c2c1O	> 20							< 10	
O=c1c2c(O)cccc2oc2cc(NS(=O)(=O)c3ccc(Cl)cc3)c(O)c(O)c12	3.6	15	15	15	10.2	15.5	91.4		
O=c1c2c(O)cccc2oc2cc(NS(=O)(=O)Cc3ccccc3)c(O)c(O)c12	1.9	12	12	12	62.9	> 200	> 200		
COc1c(NS(=O)(=O)c2ccc(C)cc2)cc2oc3cccc(OC)c3c(=O)c2c1O	> 20							< 10	
O=c1c2c(O)cccc2oc2cc(NS(=O)(=O)c3ccc(N4CCCC4)cc3)c(O)c(O)c12	2.7	4	4	4	5	> 200	137		Ratio IC50 (NCI-H1299 [13]): 5
COc1c(NS(=O)(=O)c2ccc3ccccc3c2)cc2oc3cccc(OC)c3c(=O)c2c1O	> 20							< 10	
N#Cc1ccc(S(=O)(=O)Nc2cc3oc4cccc(O)c4c(=O)c3c(O)c2O)cc1	4.2	10	10	10	> 40	40.1	> 200		
